Data taken from ChEMBL document CHEMBL3745670, “Synthesis and biological evaluation of novel lipoamino acid derivatives” (Bioorg Med Chem Lett, 2016).
pIC50: −log10 of the molar value. In brackets after ≈: the same amount, converted by molar mass.

Tested on: Candida parapsilosis
Assay: Inhibition of ergosterol biosynthesis in Candida parapsilosis MTCC 1744 assessed as mean ergosterol content at 2 ug/ml after 20 hrs by spectrophotometric analysis (Rvb=1.62 +/- 0.08 ug/ml)
Type: functional
Conditions: not given

Structure (SMILES) | Activity [µg/mL]
CCCCCCCCC(CCCCCCCCC(=O)OC)SCC(=O)N[C@@H](C)C(=O)OC (stereo not given in full) | 1.41

Tested on: Bacillus subtilis
Assay: Antibiofilm activity against Bacillus subtilis MTCC 121 after 24 hrs by well diffusion assay by crystal violet staining based method
Type: functional, organism-based
Conditions: MTCC 121, 24 h
Outline: (§1)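 Biofilm inhibition was tested on the four Gram-positive strains, using crystal violet staining.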

Structure (SMILES) | pIC50
CCCCCCCCC(CCCCCCCCC(=O)OC)SCC(=O)N[C@@H](C)C(=O)OC (stereo not given in full) | 5.55

Tested on: not listed separately
Assay: Cytotoxicity against human SKOV3 cells by MTT assay
Type: functional, cell-based
Conditions: SK-OV-3

Structure (SMILES) | pIC50
CCCCCCCCC(CCCCCCCCC(=O)OC)SCC(=O)N[C@@H](C)C(=O)OC (stereo not given in full) | 3.94

Tested on: Staphylococcus aureus
Assay: Bactericidal activity against Staphylococcus aureus MTCC 96 after 24 hrs
Type: functional
Conditions: MTCC 96, 24 h
Outline: (§2)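 Minimum bactericidal concentration was determined on four Gram-positive strains, for the compounds active in the preliminary antibacterial screen.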

Structure (SMILES) | MBC [µg/mL]
CCCCCCCCC(CCCCCCCCC(=O)OC)SCC(=O)N[C@@H](C)C(=O)OC (stereo not given in full) | 31.2 (≈ 65.9 µM)

Tested on: Raoultella planticola
Assay: Antibacterial activity against Klebsiella planticola MTCC 530 after 24 hrs by well diffusion assay
Type: functional
Conditions: MTCC 530, 24 h

Structure (SMILES) | MIC [µg/mL]
CCCCCCCCC(CCCCCCCCC(=O)OC)SCC(=O)N[C@@H](C)C(=O)OC (stereo not given in full) | > 125

Tested on: Candida albicans
Assay: Antifungal activity against Candida albicans MTCC 1637 after 24 hrs by well diffusion assay
Type: functional
Conditions: MTCC 1637, 24 h
Outline: (§3)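 Well diffusion screen against Candida and related fungal strains. Read-out is MIC in µg/mL, with miconazole as the reference drug.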

Structure (SMILES) | MFC [µg/mL] | MIC [µg/mL]
CCCCCCCCC(CCCCCCCCC(=O)OC)SCC(=O)N[C@@H](C)C(=O)OC (stereo not given in full) | 31.2 (≈ 65.9 µM) | 31.2 (≈ 65.9 µM)

Tested on: Staphylococcus aureus
Assay: Bactericidal activity against Staphylococcus aureus MLS-16 MTCC 2940 after 24 hrs
Type: functional
Conditions: MLS-16 MTCC 2940, 24 h
Outline: as §2

Structure (SMILES) | MBC [µg/mL]
CCCCCCCCC(CCCCCCCCC(=O)OC)SCC(=O)N[C@@H](C)C(=O)OC (stereo not given in full) | 15.6 (≈ 32.9 µM)

Tested on: Candida albicans
Assay: Antifungal activity against Candida albicans MTCC 3017 after 24 hrs by well diffusion assay
Type: functional
Conditions: MTCC 3017, 24 h
Outline: as §3

Structure (SMILES) | MIC [µg/mL]
CCCCCCCCC(CCCCCCCCC(=O)OC)SCC(=O)N[C@@H](C)C(=O)OC (stereo not given in full) | 7.8 (≈ 16.5 µM)

Tested on: Micrococcus luteus
Assay: Antibiofilm activity against Micrococcus luteus MTCC 2470 after 24 hrs by crystal violet staining based method
Type: functional, organism-based
Conditions: MTCC 2470, 24 h
Outline: as §1

Structure (SMILES) | pIC50
CCCCCCCCC(CCCCCCCCC(=O)OC)SCC(=O)N[C@@H](C)C(=O)OC (stereo not given in full) | 5.39

Tested on: Micrococcus luteus
Assay: Bactericidal activity against Micrococcus luteus MTCC 2470 after 24 hrs
Type: functional
Conditions: MTCC 2470, 24 h
Outline: as §2

Structure (SMILES) | MBC [µg/mL]
CCCCCCCCC(CCCCCCCCC(=O)OC)SCC(=O)N[C@@H](C)C(=O)OC (stereo not given in full) | 7.8 (≈ 16.5 µM)

Tested on: Candida albicans
Assay: Antifungal activity against Candida albicans MTCC 854 after 24 hrs by well diffusion assay
Type: functional
Conditions: MTCC 854, 24 h
Outline: as §3

Structure (SMILES) | MFC [µg/mL] | MIC [µg/mL]
CCCCCCCCC(CCCCCCCCC(=O)OC)SCC(=O)N[C@@H](C)C(=O)OC (stereo not given in full) | 62.5 (≈ 132 µM) | 31.2 (≈ 65.9 µM)

Tested on: Candida parapsilosis
Assay: Inhibition of ergosterol biosynthesis in Candida parapsilosis MTCC 1744 assessed as mean ergosterol content at 4 ug/ml after 20 hrs by spectrophotometric analysis (Rvb=1.62 +/- 0.08 ug/ml)
Type: functional
Conditions: not given

Structure (SMILES) | Activity [µg/mL]
CCCCCCCCC(CCCCCCCCC(=O)OC)SCC(=O)N[C@@H](C)C(=O)OC (stereo not given in full) | 0.63

Tested on: Staphylococcus aureus
Assay: Antibacterial activity against Staphylococcus aureus MLS-16 MTCC 2940 after 24 hrs by well diffusion assay
Type: functional
Conditions: MLS-16 MTCC 2940, 24 h

Structure (SMILES) | MIC [µg/mL]
CCCCCCCCC(CCCCCCCCC(=O)OC)SCC(=O)N[C@@H](C)C(=O)OC (stereo not given in full) | 7.8 (≈ 16.5 µM)

Tested on: MDA-MB-231
Assay: Cytotoxicity against human MDA-MB-231 cells by MTT assay
Type: functional, cell-based
Conditions: not given

Structure (SMILES) | pIC50
CCCCCCCCC(CCCCCCCCC(=O)OC)SCC(=O)N[C@@H](C)C(=O)OC (stereo not given in full) | 4.01

Tested on: Candida parapsilosis
Assay: Inhibition of ergosterol biosynthesis in Candida parapsilosis MTCC 1744 assessed as mean ergosterol content at 8 ug/ml after 20 hrs by spectrophotometric analysis (Rvb=1.62 +/- 0.08 ug/ml)
Type: functional
Conditions: not given

Structure (SMILES) | Activity [µg/mL]
CCCCCCCCC(CCCCCCCCC(=O)OC)SCC(=O)N[C@@H](C)C(=O)OC (stereo not given in full) | 0.38

Tested on: [Candida] aaseri
Assay: Antifungal activity against Candida aaseri MTCC 1962 after 24 hrs by well diffusion assay
Type: functional
Conditions: Yamadazyma aaseri, MTCC 1962, 24 h
Outline: as §3

Structure (SMILES) | MFC [µg/mL] | MIC [µg/mL]
CCCCCCCCC(CCCCCCCCC(=O)OC)SCC(=O)N[C@@H](C)C(=O)OC (stereo not given in full) | 31.2 (≈ 65.9 µM) | 15.6 (≈ 32.9 µM)

Tested on: Candida albicans
Assay: Antifungal activity against Candida albicans MTCC 7315 after 24 hrs by well diffusion assay
Type: functional
Conditions: MTCC 7315, 24 h
Outline: as §3

Structure (SMILES) | MFC [µg/mL] | MIC [µg/mL]
CCCCCCCCC(CCCCCCCCC(=O)OC)SCC(=O)N[C@@H](C)C(=O)OC (stereo not given in full) | 31.2 (≈ 65.9 µM) | 15.6 (≈ 32.9 µM)

Tested on: Candida albicans
Assay: Antifungal activity against Candida albicans MTCC 4748 after 24 hrs by well diffusion assay
Type: functional
Conditions: MTCC 4748, 24 h
Outline: as §3

Structure (SMILES) | MFC [µg/mL] | MIC [µg/mL]
CCCCCCCCC(CCCCCCCCC(=O)OC)SCC(=O)N[C@@H](C)C(=O)OC (stereo not given in full) | 15.6 (≈ 32.9 µM) | 15.6 (≈ 32.9 µM)

Tested on: not listed separately
Assay: Cytotoxicity against human DU145 cells by MTT assay
Type: functional, cell-based
Conditions: DU-145

Structure (SMILES) | pIC50
CCCCCCCCC(CCCCCCCCC(=O)OC)SCC(=O)N[C@@H](C)C(=O)OC (stereo not given in full) | 3.81

Tested on: Bacillus subtilis
Assay: Bactericidal activity against Bacillus subtilis MTCC 121 after 24 hrs by well diffusion assay
Type: functional
Conditions: MTCC 121, 24 h
Outline: as §2

Structure (SMILES) | MBC [µg/mL]
CCCCCCCCC(CCCCCCCCC(=O)OC)SCC(=O)N[C@@H](C)C(=O)OC (stereo not given in full) | 7.8 (≈ 16.5 µM)
